SF1 activator: activators of human SF-1, primary screen, cell-based, CHO-K1, Gal4-SF-1 LBD, luciferase luminescence; CHO-K1 Gal4-SF-1 LBD luciferase reporter; % increase over DMSO SF-1-specific signal; activation, % at 10 µM; actives 1.9% (n = 65,000); AID 522, 2006;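 active = activation above the mean activation of all tested compounds plus 3 SD, cut at about 50% in these data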
Target sequence (Q13285 whole entry, looked up, the tested form may be a part): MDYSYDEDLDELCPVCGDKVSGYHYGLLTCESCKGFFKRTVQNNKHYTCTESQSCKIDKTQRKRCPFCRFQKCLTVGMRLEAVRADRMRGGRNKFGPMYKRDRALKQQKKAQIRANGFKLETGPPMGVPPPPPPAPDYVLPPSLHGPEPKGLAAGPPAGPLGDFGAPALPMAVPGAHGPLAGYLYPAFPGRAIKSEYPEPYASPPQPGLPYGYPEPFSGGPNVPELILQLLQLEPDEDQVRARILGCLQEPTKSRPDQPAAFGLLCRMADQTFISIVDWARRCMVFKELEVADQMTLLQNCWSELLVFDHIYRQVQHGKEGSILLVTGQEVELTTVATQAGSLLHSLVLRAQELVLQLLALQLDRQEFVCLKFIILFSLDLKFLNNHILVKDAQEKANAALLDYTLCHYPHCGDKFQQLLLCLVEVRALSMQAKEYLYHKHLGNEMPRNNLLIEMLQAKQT
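Assay system – CHO-K1 cells with Gal4–hSF-1 LBD chimera plus Gal4-driven luciferase · Quantity – 4,000 cells per well · Times – compound added 1 h post-seeding, 20 h exposure at 37 °C, 5% CO2 · Measured by – luciferase light emission · Benchmarks – DMSO and mock-transfected background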
RORa activator: activators of orphan receptor RORA, primary screen, cell-based, luminescence | actives 1.5% (n = 65,000) | activation, % at 10 µM | CHO-K1 Gal4-RORA LBD luciferase reporter; percent increase over mock-subtracted basal signal;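 active = activation above the mean of all tested compounds plus 3 SD, cut at about 49% in these data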;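 note: 0% = DMSO-treated RORA cells and 100% = added signal equal to DMSO minus mock-transfected cells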
M1 antag: antagonists of rat M1 muscarinic receptor. Muscarinic acetylcholine receptor M1 (Rattus norvegicus), P08482. CHO-M1 cells, Fluo-4 calcium, ACh EC80 antagonist mode; hits give low values. B-score at 10 µM. actives 3.4% (n = 64,000);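 active = calcium fluorescence response, raw or row-and-column corrected B-score, differing from the plate sample mean either way at a set confidence level, mostly lower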
mHtt clearance: clearance of mutant huntingtin inclusions, primary screen, imaging, HeLa Exon1htt(103Q)mCFP, confocal imaging | inhibition, % at 1.5 µM | actives 0.42% (n = 47,000) | aggregate imaging; zero = plate's median compound well | AID 853, 2007;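 active = inhibition of aggregate fluorescence above about 70%, also judged a hit by eye on the cell image, limit read from the data, passing the limit was not always enough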;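 note: cells exposed to compound for three days before fixation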
M1 agonist: M1 muscarinic receptor agonists, primary screen, CHO-M1 cells, Fluo-4 calcium, agonist mode | Muscarinic acetylcholine receptor M1 | Fluo-4 calcium fluorescence; hits give high values | B-score at 10 µM | actives 3% (n = 64,000) | AID 626, 2007;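 active = fluorescence rise, raw or as B-score row- and column-corrected plate score, outside the 99.7% band of its plate's samples, either direction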
D1 allo mod: D1 CRE-luciferase signal change, two-sided – cell-based, HEK293 D1, dopamine EC30, D1 allosteric modulator project, primary screen; B-score at 10 µM; dopamine EC30 potentiation; actives deviate in either direction; actives 5.9% (n = 58,000);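 active = luminescence count or its row- and column-corrected plate score outside the 99.7% band of the plate's sample wells, on either side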
Numbers without * were called inactive; x = not tested or not shown. Shown are actives, neighbours in structure and some others; about 11% of the full set was active somewhere.

SMILES	SF1 activator	RORa activator	M1 antag	mHtt clearance	M1 agonist	D1 allo mod
Cc1ccc(Sc2oc(/C=N/n3cnnc3)cc2Br)cc1	-4	-15	-0.085	x	-0.044	0.36
Cc1ccc(NC(=O)c2ccccc2F)nc1	-4	21	0.27	-19	-0.64	-3*
C=CCNc1nc(-c2ccc(OC)cc2OC)cs1	102*	52*	0.0062	x	-0.34	x
Cc1cc(C(=O)OCC(=O)N2CCc3ccccc32)c(C)o1	54*	-2	-0.15	x	-0.59	0.53
c1ccc(CNc2ncnc3c2cnn3-c2ccccc2)cc1	77*	91*	0.12	x	-0.32	-0.56
COc1ccc(-c2nnc(SCC(=O)OC3CCCCC3)o2)cc1OC	5	-1	-0.76	72*	-0.042	1.1
Cc1ccc(-c2noc(CCC(=O)N3CCCc4ccccc43)n2)cc1	-8	-11	0.73	x	-0.25	0.25
CSc1nnc(-c2ccco2)n1-c1ccccc1	-14	-22	0.79	-23	0.022	x
CCOC(=O)N1CCN(C(=O)CN(c2cccc(C(F)(F)F)c2)S(=O)(=O)c2ccccc2)CC1	-7	7	0.71	17	0.38	x
CC(=O)Nc1cccc2c1OCCO2	-10	2	-0.54	x	0.00055	-0.22
O=C(c1ccco1)c1nc2c(n1O)CCCCC2	x	x	x	7	x	x
COc1ccc(CCN=CC2=C(O)CCCC2=O)cc1OC	-2	-4	0.41	x	-0.083	1.1
Cn1c(NCc2ccco2)nc2c1c(=O)n(Cc1ccc(Cl)cc1Cl)c(=O)n2C	-12	18	-0.12	25	0.21	0.34
COc1ccc(C(=O)Nc2ccc(Cl)cn2)cc1Cl	45	48	-0.44	-12	0.51	-1.9
CCSc1nnc(NC(=O)c2ccccc2)s1	49	66*	0.16	x	0.046	-0.79
CN=Cc1cc(-c2ccccc2)sc1O	56*	27	-0.0084	x	-0.072	1.8
O=C(CCN1CCOCC1)Nc1cccc(Br)c1	-8	-12	-0.0011	x	0.082	0.11
COc1ccc(S(=O)(=O)CC(O)CN2CCCC2=O)cc1 (configuration not stated)	x	x	x	36	x	x
O=C(c1cc(-c2ccc(Cl)cc2Cl)on1)N1CCOCC1	-5	-14	0	43	0	-4.6*
CCCCOc1ccc(-c2nnn(C(C)(C)C(=O)OC)n2)cc1	34	23	1.5*	-8	0.3	-1.1
CCOC(=O)C1CCCN(C(=O)C(C)Oc2ccc(Cl)cc2Cl)C1 (configuration not stated)	-2	-17	0.14	x	4.5*	0.14
Cc1nc(NC(=O)c2csc3ccccc23)sc1C	26	-5	0.25	x	0.044	-3.4*
CCOCCn1c(SCc2c(F)cccc2Cl)nc2c1c(=O)[nH]c(=O)n2C	4	7	0.49	24	-0.27	2.8
Cc1ccc2cccc(S(=O)(=O)Nc3ccc4c(c3)OCO4)c2n1	-2	-25	0.64	48	-0.8	-0.014
COc1ccc(CCNC(=O)CSc2nc(N)c(C#N)c(-c3cccs3)c2C#N)cc1OC	-16	15	0.62	72*	0.16	0.088
SMILES	SF1 activator	RORa activator	M1 antag	mHtt clearance	M1 agonist	D1 allo mod
Cc1ccc(NC(=O)C2CCCN(c3ncccn3)C2)cc1F (configuration not stated)	67*	46	-0.53	18	0.035	x
Cc1cc(N2CCN(C(=O)c3ccco3)CC2)n2nc(-c3cccc(F)c3)cc2n1	-13	-17	-0.8	16	2.9*	-0.13
c1ccc(NCCCNc2ccccc2)cc1	-2	16	-0.038	-50	1	-0.29
O=C(CN1CCCc2ccccc21)NC(=O)NCc1ccco1	8	4	-0.032	x	0.033	0.89
COc1ccccc1-n1cnnc1SC1CCOC1=O (configuration not stated)	12	-9	2.8*	x	0.55	0.89
c1ccc(CNn2c(N3CCOCC3)nc3ccccc32)cc1	-1	-7	-2	x	-0.63	-3.3*
COc1cc(/C=N/n2nnnc2N)ccc1O	-4	-10	-0.74	-3	-0.12	x
N#Cc1nc(-c2cccs2)oc1N1CCN(Cc2ccccc2)CC1	8	-8	0.19	17	0.007	0.44
O=C(O)c1ccc2oc(SCC(=O)N3CCCCC3)nc2c1	54*	29	x	x	x	-0.28
Cn1c(=O)n(CC(=O)NC2CCCCC2)c(=O)c2ccccc21	4	-4	-0.29	x	-0.27	0.0023
COc1ccc(S(=O)(=O)N(CC(=O)N2CCOCC2)c2cc(Cl)ccc2OC)cc1OC	1	14	-0.13	x	0.077	0.55
CC(=O)c1cccc(NC(=O)C2CCN(S(=O)(=O)c3c(C)n[nH]c3C)CC2)c1	8	-6	-0.11	-13	0.5	-0.39
COc1nc(C)ccc1-c1noc(-c2ccccn2)n1	22	61*	-0.12	x	0.66	-4.1*
COc1ccc(CCNC(=O)c2nnn(-c3ccc4c(c3)OCCO4)c2N)cc1OC	-21	-38	x	-27	x	x
OCc1nn2c(c1Br)NC(c1ccccc1)CC2C(F)(F)F (configuration not stated)	-2	2	-0.24	-31	0.063	0.58
COc1ccccc1NC=C1C(=O)OC2(CCCCC2)OC1=O	20	0	0.55	x	0.31	-6.9*
N#C/C(C(=O)N1CCCCC1)=C1\Nc2ccccc2S1	50*	30	-0.26	-84	-1.4	-0.36
CCOC(=O)c1csc(NC(=O)c2ccc(S(=O)(=O)N(C)C)cc2)n1	4	16	0	-307	-0.55	x
Cc1nnc(SCC(=O)NCC2CCCCC2)n(N)c1=O	x	x	x	48	x	x
c1ccc(OCCSc2nnnn2-c2ccccc2)cc1	63*	35	-0.37	35	-0.44	-0.54
O=C(c1ccc(CN2CCOCC2)cc1)N1CCC(Cc2ccccc2)CC1	6	-8	0.029	x	-0.082	-3.3*
CC1CCCCN1C(=O)CN1C(=O)CN(C)C(=O)c2ccccc21 (configuration not stated)	7	10	0.56	30	0.08	0.59
COc1ccc(C2=NO[C@@H]3C(=O)N(c4cccc(C)c4C)C(=O)[C@H]23)cc1OC	-12	1	0.91*	x	0.24	-0.44

Compound activity: PubChem BioAssay, several laboratories
